# The list is not random: actives were taken first. Their share in the collection is about 5.2%.
# core dimer inh: inhibitors of HCV core protein dimerization, primary screen, biochemical, TR-FRET, high-throughput; TR-FRET GST/Flag-core106 dimerization, 1536-well; hit rate 0.33% among 300,000; inhibition, % at 5 µM; AID 1899, 2009;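 active = inhibition above the mean of all tested compounds plus 3 SD, set per screening campaign, cut at about 45% in these data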
#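 Material: Tagged HCV core106 pair (GST and Flag) | Amount: GST-core106 13.5 nM, Flag-core106 17 nM | Medium: KF-containing HEPES buffer, pH 7.45, DTT, CHAPS, BSA | Reagent: Eu donor and XL665 acceptor anti-tag antibodies | Schedule: 4 h at 22.5 °C | Technique: Time-resolved FRET, ex 340 nm, em 617 and 671 nm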
# PfM18AAP inh-1: PfM18AAP inhibitors, malaria aminopeptidase, primary screen, biochemical, QFRET, recombinant enzyme; inhibition, % at 7.35 µM; M18 aspartyl aminopeptidase (Plasmodium falciparum 3D7); hit rate 1.2% among 290,000; H-Glu-NHMec fluorogenic cleavage;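 active = inhibition above the campaign mean inhibition over all tested compounds plus 3 SD, cut at about 28% in these data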;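 also: 0% = plate median of test compound wells and 100% = 2 mM ZnCl2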
# ALR H2O2 inh: inhibitors of human ALR sulfhydryl oxidase, primary screen, biochemical, H2O2 detection, HRP-luminol luminescence, single point. FAD-linked sulfhydryl oxidase ALR (Homo sapiens), P55789. purified ALR, DTT oxidation. inhibition, % (no concentration beside the values). hit rate 3.8% among 290,000. AID 485317, 2010;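 active = mean replicate inhibition above about 79%, with every replicate also reaching it, limit read from the data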
# Target sequence (P55789 whole entry, looked up): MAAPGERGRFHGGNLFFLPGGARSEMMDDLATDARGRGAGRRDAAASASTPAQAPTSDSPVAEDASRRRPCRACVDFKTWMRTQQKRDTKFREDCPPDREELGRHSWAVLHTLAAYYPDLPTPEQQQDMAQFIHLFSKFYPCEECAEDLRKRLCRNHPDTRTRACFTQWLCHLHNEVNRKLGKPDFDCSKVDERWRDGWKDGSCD
# ZTA counter: ZTA (EBV) inhibition in EBNA-1 counter-screen | inhibition, % at 11 µM | ZTA-DNA binding, fluorescence polarization | AID 2234 | P03206 | hit rate 0.15% among 320,000; in the data active = inhibition above about 33%
# HCV NS3 hel inh: inhibitors of HCV NS3 helicase, primary screen, biochemical, Cy5 molecular beacon fluorescence. Hepatitis C virus NS3 helicase. hit rate 0.56% among 290,000. inhibition, % at 10.9 µM. NS3 helicase DNA unwinding;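 active = inhibition above the mean of all tested compounds plus 3 SD, set per campaign, cut at about 35% in these data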;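 also: 0% = DMSO wells and 100% = thioflavine S control wells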
#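 System: Hepatitis C virus NS3 helicase domain fragment enzyme | Reagent: Annealed dual-labelled DNA beacon duplex, ATP-started | Compound dosing: 10.9 µM single point, 0.8% DMSO | Incubation: 1 h reaction at 25 °C, ATP-initiated | Technique: Cy5 fluorescence | Evaluation: Percent inhibition from t60/t0 fluorescence ratio | Benchmarks: Low DMSO, high thioflavine S at 110 µM | Replication: Singlicate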
# EBNA-1 inhibitor: EBNA-1 DNA-binding inhibitors, primary screen, biochemical, fluorescence polarization; inhibition, % at 14.8 µM; hit rate 0.34% among 300,000; in the data active = inhibition above about 28%
# PfM18AAP inh-2: PfM18AAP inhibitors, malaria aminopeptidase, confirmation, biochemical, QFRET, recombinant enzyme, triplicate; shares compounds with PfM18AAP inh-1; H-Glu-NHMec fluorogenic cleavage; inhibition, % at 7.35 µM; hit rate 28% among 2,400; AID 2170, 2009;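 active = mean inhibition over replicate wells above the hit cutoff set for the earlier primary screen, cut at about 29% in these data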;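 also: 0% = median of test compound wells and 100% = 2 mM ZnCl2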
# CTSL1 counter: cathepsin L1 inhibitors, retest, confirmation, counter-screen for PFM18AAP inhibitor project, biochemical, QFRET, triplicate. shares compounds with PfM18AAP inh-1. purified cathepsin L1, Z-Leu-Arg-MCA fluorescence. inhibition, % at 5.96 µM. 2,400 tested, under 10 active;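 active = average inhibition across replicates above the hit cutoff set in the earlier primary screen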;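 also: 0% = median of test compound wells and 100% = Z-Phe-Ala-diazomethylketone 1 µM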
# Target sequence (P07711 whole entry, looked up): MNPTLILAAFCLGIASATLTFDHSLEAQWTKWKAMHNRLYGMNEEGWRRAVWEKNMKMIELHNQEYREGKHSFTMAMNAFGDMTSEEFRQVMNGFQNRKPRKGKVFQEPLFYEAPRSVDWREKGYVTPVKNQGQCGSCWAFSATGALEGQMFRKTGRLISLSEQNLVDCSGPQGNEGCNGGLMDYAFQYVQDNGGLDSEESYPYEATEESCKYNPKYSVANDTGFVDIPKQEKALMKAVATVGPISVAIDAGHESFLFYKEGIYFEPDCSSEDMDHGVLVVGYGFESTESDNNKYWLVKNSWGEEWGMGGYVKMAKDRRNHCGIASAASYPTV
# An asterisk follows results filed as active; . = not tested or not shown; + = active, no number.
SMILES,core dimer inh,PfM18AAP inh-1,ALR H2O2 inh,ZTA counter,HCV NS3 hel inh,EBNA-1 inhibitor,PfM18AAP inh-2,CTSL1 counter
CCn1c(SCCC(=O)O)nnc1-c1cccnc1,-3.4,-0.6,-23.4,15.8,-2.4,8.2,.,.
COc1ccc(NC(=O)Nn2cnnc2)cc1OC,-4.7,55.3*,-14.2,-5.3,-7.6,7.6,43.9*,-0.8
CC(=O)c1ccc(-c2ccc(C(=O)N(C)Cc3nc4ccccc4c(=O)[nH]3)o2)cc1,.,.,-4.9,-2.2,.,.,.,.
COc1cccc(/C=N/Nc2nn3cnnc3c3ccccc23)c1,-16.4,39.8*,-1.3,-3.2,2.0,-10.2,-45.7,4.7
Cc1nc2cc3sc(C)nc3cc2s1,3.8,2.6,-35.6,5.4,-19.9,1.7,.,.
COc1ccccc1/C=N/NC(=O)C(=O)Nc1ccccc1OC(F)(F)C(F)F,-2.3,9.1,-1.6,-20.2,0.6,-2.3,.,.
Cc1ccccc1C(=O)Oc1cccc2c(O)cccc12,17.6,17.2,37.3,9.6,7.4,1.3,.,.
O=C(CSc1ccccc1)NCc1ccco1,0.7,11.5,49.3,-2.0,-5.1,6.7,.,.
CCc1ccc(N2C(=O)C(Cl)=C(N3CCOCC3)C2=O)cc1,2.7,18.1,3.8,8.6,14.1,-2.1,.,.
CCCC(C)c1nnc(NC(=O)C2CC(=O)N(CCc3ccc(F)cc3)C2)s1 (centres undefined),13.9,40.6*,.,4.5,-0.2,5.6,-8.5,-0.1
Cc1ccsc1-c1n[nH]c(=S)n1CC(C)C,-6.7,33.8*,94.1*,-16.9,6.2,3.8,-12.5,4.6
Cc1ccc([N+](=O)[O-])cc1S(=O)(=O)Nc1ccc(O)c(Sc2ncn[nH]2)c1,-6.0,53.9*,94.1*,3.4,1.7,7.4,38.2*,-4.4
Cc1ccc(C)c(S(=O)(=O)NCc2ccc(C(=O)NCc3ccccn3)cc2)c1,6.5,12.5,.,4.3,-1.6,-2.9,.,.
NS(=O)(=O)c1ccc(CCNC(=O)NC2(C(F)(F)F)Oc3ccccc3O2)cc1,2.1,67.3*,-9.0,20.9,10.0,5.8,-16.1,-1.7
Cc1ccc(-n2c(CCc3nc4ccccc4[nH]3)n[nH]c2=S)cc1,-2.8,33.3*,.,-9.2,1.8,2.8,-19.7,-5.5
COC(=O)c1cc(C(=O)OCC(=O)Nc2ccc(N3CCOCC3)cc2)cc([N+](=O)[O-])c1,.,.,-12.0,.,.,.,.,.
CC[n+]1c(/C=C(/C)SC)sc2ccccc21,-3.3,48.9*,39.5,-9.7,2.9,7.4,-51.7,-3.6
COC(=O)c1ccc(N)cc1O,-2.0,1.3,5.8,-5.3,2.1,-9.4,.,.
COC(=O)CCC(=O)NNC(=O)C1CC1(c1ccccc1)c1ccccc1 (centres undefined),-9.2,11.7,8.0,-11.5,-0.6,6.7,.,.
CN(CC(=O)Nc1cccc(F)c1)C(=O)c1ccc(COc2ccccc2)cc1,0.6,.,-7.5,-4.9,.,6.0,.,.
C=CCn1c(Cc2ccccc2)n[nH]c1=S,2.2,34.3*,63.9,-2.1,-9.7,2.7,-4.5,-1.1
Cc1cccc(-n2c(-c3ccccc3)c[nH]c2=S)c1C,13.6,5.5,48.9,-4.5,-4.3,-5.3,.,.
CCN(CCO)c1nc(N2CCCCC2)c2cnn(C)c2n1,0.3,3.6,-5.8,2.2,2.4,-3.4,.,.
CCN1CCN(S(=O)(=O)c2c(C)[nH]c(C)c2C(=O)N2CCCCC2)CC1,-4.5,5.5,-3.1,9.1,-9.6,14.0,.,.
O=C(Nn1cnnc1)c1ccccc1Cl,-2.3,55.4*,.,-2.4,7.9,5.9,40.0*,-0.8
SMILES,core dimer inh,PfM18AAP inh-1,ALR H2O2 inh,ZTA counter,HCV NS3 hel inh,EBNA-1 inhibitor,PfM18AAP inh-2,CTSL1 counter
Cc1ccc(NC2CCCN(C(=O)c3cnc4ccccn4c3=O)C2)cc1C (centres undefined),-13.0,20.9,.,5.5,4.3,-12.6,.,.
C=CCn1c(-c2ccoc2)n[nH]c1=S,-1.5,48.6*,.,-4.2,-6.7,-8.2,-19.7,-1.2
CCc1ccccc1NC(=O)NNC(=O)c1ccc2ccccc2c1O,-1.1,38.9*,-1.8,15.7,-5.0,11.1,3.1,-0.7
CCN(CC)S(=O)(=O)c1ccc(N/N=C(\C)c2ccncc2)nc1,5.6,3.6,-0.9,5.3,-4.7,6.6,.,.
CC1(C)Cc2c(c(N3CCOCC3)nc3sc(C(=O)Nc4cccc(Cl)c4)c(N)c23)CO1,-3.2,40.7*,2.6,-14.2,-11.8,10.6,14.1,8.8
CC1CCC(C(C)C)C2=C1C(C#N)(C#N)C(C#N)(C#N)C(c1ccccc1)N2 (centres undefined),-14.5,35.8*,94.4*,-0.8,4.0,-4.2,-32.4,-1.7
COc1cc(-c2nc(=S)[nH][nH]2)cc(OC)c1OC,-1.5,35.3*,98.6*,-8.7,1.1,-1.8,26.4,-5.8
Oc1c(Br)cccc1/C=N/c1ncn[nH]1,3.6,62.6*,-14.9,13.2,9.1,2.3,55.1*,-0.7
FC(F)(F)c1cc(-c2ccc3c(c2)OCO3)nc(NCc2ccco2)n1,5.0,37.3*,-5.7,-48.2,11.5,-6.9,-30.0,1.3
CCC(C)Oc1nc2c(c(=O)n(C)c(=O)n2C)n1C (centres undefined),0.8,-0.8,-5.2,3.7,3.3,8.0,.,.
CCC(C)NC(=O)C1CCN(S(=O)(=O)c2ccc3[nH]c(=O)ccc3c2)CC1 (centres undefined),-2.6,35.8*,-0.9,-6.4,-0.4,-11.7,-56.2,-1.4
O=S(=O)(c1ccc(NC(=S)N/N=C/c2ccc(O)c(O)c2)cc1)N1CCOCC1,-4.0,57.2*,98.8*,-2.0,-7.0,-8.9,33.7*,-0.7
COc1ccc(Cn2nnnc2CN2CCN(c3ccc(OC)cc3)CC2)cc1,-1.3,7.5,19.5,-5.9,11.1,-13.5,.,.
COc1ccc(OCC(=O)NC2CCSc3ccccc32)cc1 (centres undefined),.,.,-1.9,.,.,.,.,.
O=C1C=C(Nc2cccc(O)c2)CC(c2ccco2)C1 (centres undefined),-1.8,44.1*,5.1,1.1,35.1,-4.1,-33.9,2.4
Cc1ccc(S(=O)(=O)Nc2cccc(C(=O)NC3CCN(Cc4ccccc4)CC3)c2)cc1F,-7.4,.,.,-3.0,.,0.2,.,.
COc1ccc(NC(=O)CSc2nc3[nH]ncc3c(=O)n2-c2ccccc2OC)cc1OC,-8.8,19.2,-16.0,-1.8,8.8,1.7,.,.

# Screening results deposited in PubChem BioAssay by several laboratories.
